Experimental data as given in article PMC3116947 (Journal of Molecular Recognition, 2010).
Ends that are not written are not given here.

Experiments:
[1] = biological target: D187A mutant of cSH3 domain (cSH3_D187A) of Grb2 (Homo sapiens, UniProt P62993, D187A); assay: ITC binding of G1 and G2 peptides to cSH3_D187A; conditions: SD
Procedure, shortened: (§1)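 Human Grb2 cSH3 domain (wildtype or point mutant) expressed in E. coli Rosetta2(DE3), purified by Ni-NTA and size-exclusion chromatography. 12-mer human Gab1 peptides, concentration measured gravimetrically. ITC at 25 °C in 50 mM Tris pH 8.0, 200 mM NaCl, 1 mM EDTA, 5 mM β-mercaptoethanol: 25 injections of 2–8 mM peptide into 50–200 µM cSH3. Kd from one-site non-linear least-squares fit; 3–4 independent runs, SD.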

[2] = biological target: E171A mutant of cSH3 domain (cSH3_E171A) of Grb2 (Homo sapiens, UniProt P62993, E171A); assay: ITC binding of G1 and G2 peptides to cSH3_E171A; conditions: SD
Chain of E171A mutant of cSH3 domain (cSH3_E171A) of Grb2 (P62993 156-215 E171A limits assumed): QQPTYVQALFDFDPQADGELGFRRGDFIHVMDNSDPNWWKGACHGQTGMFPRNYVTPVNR
Procedure, shortened: as §1

[3] = biological target: E174A mutant of cSH3 domain (cSH3_E174A) of Grb2 (Homo sapiens, UniProt P62993, E174A); assay: ITC binding of G1 and G2 peptides to cSH3_E174A
Chain of E174A mutant of cSH3 domain (cSH3_E174A) of Grb2 (P62993 156-215 E174A limits assumed): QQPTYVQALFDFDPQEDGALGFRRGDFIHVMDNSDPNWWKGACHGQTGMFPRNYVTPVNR
Procedure, shortened: as §1

[4] = biological target: cSH3 domain of Grb2 (Homo sapiens, UniProt P62993); assay: ITC binding of Gab1-derived peptides to wildtype cSH3 domain of Grb2; conditions: binding affinity (Kd), 50 mM Tris, pH 8.0, 25 °C (Figure 3a)
Chain of cSH3 domain of Grb2 (P62993 156-215 limits assumed): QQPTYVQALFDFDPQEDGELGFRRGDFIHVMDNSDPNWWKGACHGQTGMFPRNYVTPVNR

[5] = biological target: D190A mutant of cSH3 domain (cSH3_D190A) of Grb2 (Homo sapiens, UniProt P62993, D190A); assay: ITC binding of G1 and G2 peptides to cSH3_D190A; conditions: SD
Chain of D190A mutant of cSH3 domain (cSH3_D190A) of Grb2 (P62993 156-215 D190A limits assumed): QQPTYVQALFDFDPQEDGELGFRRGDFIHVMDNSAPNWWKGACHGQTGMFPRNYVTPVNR
Procedure, shortened: as §1

Chain of D187A mutant of cSH3 domain (cSH3_D187A) of Grb2 (P62993 156-215 D187A limits assumed): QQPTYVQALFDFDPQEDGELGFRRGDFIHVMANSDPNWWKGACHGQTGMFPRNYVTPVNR

Sequence	Kd [1] [µM]	Kd [2] [µM]	Kd [3] [µM]	Kd ([4]; in the absence of NaCl) [µM]	Kd ([4]; in the presence of 500 mM NaCl) [µM]	Kd [5] [µM]
DIPPPRPPKPHP [Peptide G1]	171 ± 8	444 ± 55	> 1000	~50	~200	177 ± 17
PPPVDRNLKPDR [Peptide G2]	182 ± 3	158 ± 1	> 1000	–	–	77 ± 6
